Screening data deposited in PubChem BioAssay by The Scripps Research Institute Molecular Screening Center.
LEDGF integ inh: blockers of LEDGF/p75-dependent integrase strand transfer – biochemical, TR-FRET, high throughput, primary screen | inhibition, % at 3.7 µM | TR-FRET IN-LEDGF/p75 DNA integration, Eu/Cy5 | HIV-1 integrase (with human LEDGF/p75) | 0.64% of 370,000 active | AID 743269, 2014;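 active = inhibition above the screen-wide mean plus 3 SD, cut at about 13% in these data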;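 also: signal is the Cy5 over europium emission ratio at 671 and 618 nm; 0% = plate median of compound wells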
HTRA1 inh: HTRA1 serine protease inhibitors, primary screen, biochemical, fluorescence polarization, HTS; Q92743; 0.5% of 340,000 active; recombinant HTRA1, FP-rhodamine activity-based probe; inhibition, % at 5.96 µM; in the data active = inhibition above about 36%;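 also: 0% = enzyme with DMSO and 100% = wells lacking enzyme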
Target sequence (Q92743 whole entry, looked up): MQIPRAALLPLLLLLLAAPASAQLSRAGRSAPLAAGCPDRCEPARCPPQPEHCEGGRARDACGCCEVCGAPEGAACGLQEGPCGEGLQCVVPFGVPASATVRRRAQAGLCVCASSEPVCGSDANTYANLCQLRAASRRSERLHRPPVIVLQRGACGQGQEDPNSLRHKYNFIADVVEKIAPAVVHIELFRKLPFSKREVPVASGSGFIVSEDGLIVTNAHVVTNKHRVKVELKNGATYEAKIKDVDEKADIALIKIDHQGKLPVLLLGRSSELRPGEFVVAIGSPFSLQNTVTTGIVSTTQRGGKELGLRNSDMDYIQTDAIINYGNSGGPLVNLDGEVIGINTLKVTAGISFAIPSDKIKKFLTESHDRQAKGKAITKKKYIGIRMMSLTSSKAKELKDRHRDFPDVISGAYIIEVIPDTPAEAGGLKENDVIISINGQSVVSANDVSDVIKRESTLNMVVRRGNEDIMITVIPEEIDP
SIAE primary: human SIAE inhibitors, primary screen, biochemical, fluorescence polarization, FP-Rh probe, 1536-well HTS. SIAE FP-Rh probe binding. inhibition, % at 9.66 µM. 0.69% of 370,000 active. AID 1053197, 2014;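 active = inhibition above a cutoff: mean of compounds within the control limits plus 3 SD of those, cut at about 17% in these data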;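 also: 0% = plate median of compound wells and 100% = probe without SIAE protein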
TCR-CD3 inh: inhibitors of human TCR-CD3 interaction, primary screen, biochemical, fluorescence, TAMRA-labeled TCR probe. AID 651800, 2012. 0.37% of 360,000 active. inhibition, % at 9.4 µM; in the data active = inhibition above about 19%;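 also: recombinant mutant TCR 2C K166C tagged with TAMRA read by polarization; 0% = receptor in buffer alone and 100% = receptor with positive control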
ABHD4 inh: ABHD4 inhibitors, primary screen, biochemical, fluorescence polarization, mouse; purified mABHD4, FP-Rh probe fluorescence polarization; 0.54% of 370,000 active; (Lyso)-N-acylphosphatidylethanolamine lipase (Mus musculus), Q8VD66; inhibition, % at 8.92 µM; AID 720543, 2013;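 active = inhibition exceeding the mean over every tested compound plus 3 SD, cut at about 30% in these data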;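 also: 0% = plate median of compound wells and 100% = S159A mutant with DMSO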
Target sequence (Q8VD66 whole entry, looked up): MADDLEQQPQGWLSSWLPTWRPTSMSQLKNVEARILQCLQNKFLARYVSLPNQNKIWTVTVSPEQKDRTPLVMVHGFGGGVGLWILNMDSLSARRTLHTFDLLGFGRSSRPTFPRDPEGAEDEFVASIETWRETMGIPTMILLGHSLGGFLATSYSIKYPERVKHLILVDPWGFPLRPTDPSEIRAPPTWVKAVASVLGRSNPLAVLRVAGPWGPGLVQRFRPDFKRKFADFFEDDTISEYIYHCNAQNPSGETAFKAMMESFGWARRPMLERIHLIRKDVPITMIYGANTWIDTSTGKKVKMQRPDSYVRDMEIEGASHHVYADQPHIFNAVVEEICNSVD
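Test system: mABHD4 protein | Buffer or medium: HEPES pH 7.0 buffer, 150 mM NaCl, 0.01% Pluronic F-127 | Probe or stimulus: FP-Rh fluorescent activity-based probe, added after compound pre-incubation | Timing: Pre-incubation 45 min, probe exposure 60 min, at 25 °C | Technique: Fluorescence polarization, excitation 525 nm, emission 598 nm, BODIPY TMR filters | Repeats: Single well per compound (singlicate)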
TDP2 absorb: human TDP2 enzyme inhibitors, primary screen, biochemical, epi absorbance, recombinant enzyme | T5PNP hydrolysis, p-nitrophenol absorbance 415 nm | inhibition, % at 12.8 µM | 0.34% of 370,000 active;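 active = inhibition above the mean of all tested compounds plus 3 SD, set per campaign, cut at about 25% in these data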;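 also: 0% = DMSO with enzyme and 100% = buffer with substrate but no TDP2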
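Assay system: recombinant human TDP2 / Reagent: T5PNP substrate at 5 mM, a TopII-DNA adduct mimic / Measured by: epi absorbance from released p-nitrophenol / Evaluation: % inhibition relative to enzyme-containing and enzyme-free wells / Control set: enzyme-free and DMSO wells / Replicates: each compound tested once, singlicate / Schedule: enzyme reaction with compound for 2 h at 37 °C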
IN multimer act: HIV-1 IN multimer formation enhancers, counter-screen for LEDGF/p75 integration inhibitor project, biochemical, TR-FRET. AID 1053131, 2014. 17% of 2,000 active. activation, % at 7.7 µM. TR-FRET HIV-1 integrase multimerization. shares compounds with LEDGF integ inh; in the data active = activation above about 8.9%
TR-FRET interf: TR-FRET optical interference artefacts, confirmation, artefact control for LEDGF/p75-dependent integration inhibitor project, biochemical, HIV-1 IN multimerization | TR-FRET optical interference counterscreen | inhibition, % at 7.7 µM | shares compounds with LEDGF integ inh | 2,000 tested, under 10 active | AID 1053135, 2014;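 active = inhibition above the mean over all tested compounds plus 3 SD, which no compound reached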;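 also: 0% = integrase with antibodies and DMSO and 100% = antibodies without integrase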
LEDGF integ conf: inhibitors of HIV-1 IN-LEDGF/p75 DNA integration, confirmation, biochemical, TR-FRET. shares compounds with LEDGF integ inh. inhibition, % at 3.7 µM. 36% of 2,000 active. TR-FRET LEDGF/p75-dependent HIV-1 integration. AID 1053136, 2014; in the data active = inhibition above about 14%
Starred values were filed as active, the others as inactive; nt = not tested or not shown. An excerpt weighted towards active compounds, which were near 2.2% of everything screened.

SMILES | LEDGF integ inh | HTRA1 inh | SIAE primary | TCR-CD3 inh | ABHD4 inh | TDP2 absorb | IN multimer act | TR-FRET interf | LEDGF integ conf
COC(=O)C1CN(Cc2ccccc2)CCS(=O)(=O)N1Cc1ccc(C(F)(F)F)cc1 (configuration not stated) | -0.7 | nt | -0.8 | nt | -6.9 | -3.2 | nt | nt | nt
Oc1ccccc1-c1nc(/C=C/c2ccccc2)nn1-c1ccccc1 | -0.5 | -21.9 | -6.1 | -5.1 | -17.4 | 4.3 | nt | nt | nt
CC(/C=N/NC(=O)Cc1cccn1C)=C\c1ccco1 | 37.2* | 8.7 | 5.8 | 11.1 | 3.9 | 4.3 | 0.9 | -4.8 | 6.0
C[C@H](O)[C@@H]1C(=O)N2CCc3c([nH]c4c(-c5ccc6c(c5)OCO6)cccc34)[C@@H]2C[C@@H]1N(C)C(=O)Nc1ccccc1 | 0.0 | nt | -0.8 | 3.4 | 0.0 | 0.6 | nt | nt | nt
CC1CCN(S(=O)(=O)c2ccc(Cl)cc2)CC1 | 1.2 | 0.2 | 0.0 | 7.0 | -2.5 | 9.0 | nt | nt | nt
Cc1ccc(CSc2nnc(C)c(=O)n2N)cc1 | 1.1 | -2.5 | -9.6 | -2.5 | -1.8 | -16.4 | nt | nt | nt
COc1ccc(C[N+]2=C(N)N[C@@]3(C=C(C)Cn4c(=O)n(-c5ccccc5)c(=O)n43)C2)c(OC)c1 | 3.3 | nt | 11.2 | nt | 7.3 | 1.8 | nt | nt | nt
Cc1cc(Br)cn2c(Cc3cccc(Cl)c3)c(C3CCCCC3)nc12 | -4.7 | nt | 5.0 | -2.8 | -19.5 | 3.2 | nt | nt | nt
CC(OC(=O)c1ccc2ccccc2n1)C(=O)Nc1ccc(N2CCOCC2)cc1 (configuration not stated) | 14.9* | 9.5 | -4.8 | -9.8 | -1.2 | -8.2 | 1.0 | -4.8 | -7.3
CCCCS(=O)(=O)N1CCCc2nc(-c3ccc(OC)cc3)ccc21 | 3.4 | nt | 3.6 | 0.1 | -7.9 | -1.6 | nt | nt | nt
O=C(Nc1ccc2c(c1)oc1ccc(S(=O)(=O)N3CCCC3)cc12)C1CC1 | 24.2* | -39.3 | -11.4 | 1.2 | -30.3 | 14.1 | 1.0 | -3.2 | -3.7
COC(=O)C1=C(CCc2ccccc2)NC(=O)NC1c1ccc(Cl)cc1 (configuration not stated) | 18.1* | -35.5 | -3.1 | 1.4 | 2.1 | 0.7 | 1.6 | -5.5 | -7.2
COc1cccc(NC(=O)C2CC(=O)N=C(N)S2)c1 (configuration not stated) | 16.9* | 7.0 | 1.6 | 2.8 | -2.1 | 5.3 | 0.3 | -1.7 | 1.0
COc1ccccc1COC(=O)N/C=C/c1ccco1 | 13.8* | -12.0 | 4.4 | -6.0 | 5.2 | -6.8 | -1.3 | 4.4 | 17.1*
O=C(CSc1ncccn1)N1CCN(C(=O)CSc2ncccn2)CC1 | -1.9 | 4.6 | -1.8 | 9.4 | 5.3 | -2.8 | nt | nt | nt
CN(C(=O)C1CC1)C1CCS(=O)(=O)C1 (configuration not stated) | 0.2 | -2.3 | -2.7 | -2.6 | -0.4 | 2.8 | nt | nt | nt
COc1cccc(-n2cnnc2SCC(=O)NC2CC2)c1 | 1.8 | -2.4 | -1.7 | 3.5 | -7.0 | 13.2 | nt | nt | nt
CCOC(=O)c1c2ccc(OCC(=O)NN)cc2n2ccccc12 | 23.0* | 10.7 | 5.7 | 1.7 | 20.4 | 4.4 | 2.8 | -14.2 | 6.0
Fc1ccccc1N1CCN(C2CCCN(Cc3ccccc3C(F)(F)F)C2)CC1 (configuration not stated) | 16.1* | 4.5 | 0.8 | -3.6 | -7.2 | -22.8 | 0.1 | -0.4 | 2.3
O=C1NC[C@@H]2CCCN2C1=O | 3.4 | nt | -5.8 | 10.8 | 5.1 | -2.1 | nt | nt | nt
O=C(C(O)c1ccc(Br)cc1)N1CCC(Nc2ccc3[nH]ncc3c2)CC1 (configuration not stated) | 17.1* | nt | 3.4 | 1.3 | 22.1 | 4.2 | 4.9 | -24.8 | 1.2
COc1ccc(Cl)cc1N(CC(=O)Nc1cccc(SC)c1)S(C)(=O)=O | 40.1* | -15.5 | -0.4 | 5.4 | -7.5 | -7.5 | -0.6 | 3.1 | -2.8
Cc1cc(C)cc(NC(=O)C2CCCN(c3nccc(C)n3)C2)c1 (configuration not stated) | nt | -8.4 | nt | nt | nt | nt | nt | nt | nt
CCN(C(=O)COC(=O)CCC(=O)c1ccc(C)cc1)c1c(N)n(Cc2ccccc2)c(=O)[nH]c1=O | -3.5 | 0.2 | -0.2 | -3.3 | 4.5 | 6.6 | nt | nt | nt
O=C(O)CCCC(=O)Nc1ccc(N2CCCC2)cc1 | 13.8* | -1.7 | -1.0 | -1.4 | 10.4 | 1.7 | 12.3* | -61.9 | 13.2
SMILES | LEDGF integ inh | HTRA1 inh | SIAE primary | TCR-CD3 inh | ABHD4 inh | TDP2 absorb | IN multimer act | TR-FRET interf | LEDGF integ conf
CCCCn1c(N)c(N(CC(C)C)C(=O)c2ccc(COc3ccccc3)o2)c(=O)[nH]c1=O | 0.3 | -4.5 | 1.9 | -2.3 | -0.9 | 8.1 | nt | nt | nt
Cc1ccccc1N1CCN(C2CCCN(C(=O)CCC(=O)N(C)C)C2)CC1 (configuration not stated) | 0.8 | 2.5 | 6.3 | 10.7 | -4.9 | -16.2 | nt | nt | nt
CC(C)[C@H](NS(=O)(=O)c1ccc2c(c1)OCCO2)C(=O)OCC(=O)Nc1cccc(Cl)c1Cl | 18.1* | -2.6 | -4.0 | -0.2 | -14.5 | -5.7 | 0.7 | -3.5 | -1.5
Cc1cc(/C=C\c2nc(O)c([N+](=O)[O-])c(=O)[nH]2)c(C)n1-c1ccccc1 | 28.7* | 2.5 | 6.4 | 1.5 | 8.2 | 6.7 | 2.8 | -14.3 | 7.4
Cc1ccc(C(=O)ONc2ccc(N=NC(=O)c3ccccc3O)cc2)cc1 | 20.0* | 23.7 | 7.7 | 7.1 | 14.0 | -12.7 | 1.9 | -6.6 | -1.1
Cc1ccn(CCC(=O)N2CCCC(N3CCN(c4ccccc4C)CC3)C2)n1 (configuration not stated) | 57.7* | 7.4 | -0.3 | -0.2 | 6.9 | 2.9 | -0.9 | 4.4 | 0.3
Cc1ccnc(NC(=S)NC(=O)/C=C/c2ccco2)c1 | 15.7* | 11.3 | 4.0 | 1.0 | 7.7 | -2.1 | 0.3 | -1.7 | 9.3
Cc1ccc(-c2ccc(=O)n(CC(=O)NCCCN3CCCCC3C)n2)cc1 (configuration not stated) | 24.2* | -0.4 | 1.4 | 1.3 | 2.5 | -13.7 | 0.1 | -0.6 | -2.4
COc1ccc(CS(=O)(=O)CC(C)(O)c2ccc(Cl)cc2)cc1 (configuration not stated) | 14.2* | -0.1 | 12.2 | 4.4 | -2.1 | 10.3 | 0.5 | -1.6 | 0.1
